Structures can show the parent of a compound that is named as a salt.
Key:
[1] = organism: Bos taurus; experiment: Inhibition of calf thymus topoisomerase 1-mediated relaxation of supercoiled pBR322 DNA at 100 uM after 30 mins by agarose gel electrophoresis
In short: (§1)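 Compound at 20 or 100 μM, 37 °C for 30 min. Stopped with SDS/dye mix, run on 1% agarose in TBE for 10 h, stained with ethidium bromide (0.5 μg/mL).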

[2] = organism: Bos taurus; experiment: Inhibition of calf thymus topoisomerase 1-mediated relaxation of supercoiled pBR322 DNA at 20 uM after 30 mins by agarose gel electrophoresis; in short: as §1
[3] = molecular target: DNA topoisomerase 2-alpha (Homo sapiens) (UniProt P11388); experiment: Inhibition of human topoisomerase 2 alpha-mediated relaxation of supercoiled pBR322 DNA at 100 uM after 30 mins by agarose gel electrophoresis
DNA topoisomerase 2-alpha (Homo sapiens), sequence (P11388 whole entry): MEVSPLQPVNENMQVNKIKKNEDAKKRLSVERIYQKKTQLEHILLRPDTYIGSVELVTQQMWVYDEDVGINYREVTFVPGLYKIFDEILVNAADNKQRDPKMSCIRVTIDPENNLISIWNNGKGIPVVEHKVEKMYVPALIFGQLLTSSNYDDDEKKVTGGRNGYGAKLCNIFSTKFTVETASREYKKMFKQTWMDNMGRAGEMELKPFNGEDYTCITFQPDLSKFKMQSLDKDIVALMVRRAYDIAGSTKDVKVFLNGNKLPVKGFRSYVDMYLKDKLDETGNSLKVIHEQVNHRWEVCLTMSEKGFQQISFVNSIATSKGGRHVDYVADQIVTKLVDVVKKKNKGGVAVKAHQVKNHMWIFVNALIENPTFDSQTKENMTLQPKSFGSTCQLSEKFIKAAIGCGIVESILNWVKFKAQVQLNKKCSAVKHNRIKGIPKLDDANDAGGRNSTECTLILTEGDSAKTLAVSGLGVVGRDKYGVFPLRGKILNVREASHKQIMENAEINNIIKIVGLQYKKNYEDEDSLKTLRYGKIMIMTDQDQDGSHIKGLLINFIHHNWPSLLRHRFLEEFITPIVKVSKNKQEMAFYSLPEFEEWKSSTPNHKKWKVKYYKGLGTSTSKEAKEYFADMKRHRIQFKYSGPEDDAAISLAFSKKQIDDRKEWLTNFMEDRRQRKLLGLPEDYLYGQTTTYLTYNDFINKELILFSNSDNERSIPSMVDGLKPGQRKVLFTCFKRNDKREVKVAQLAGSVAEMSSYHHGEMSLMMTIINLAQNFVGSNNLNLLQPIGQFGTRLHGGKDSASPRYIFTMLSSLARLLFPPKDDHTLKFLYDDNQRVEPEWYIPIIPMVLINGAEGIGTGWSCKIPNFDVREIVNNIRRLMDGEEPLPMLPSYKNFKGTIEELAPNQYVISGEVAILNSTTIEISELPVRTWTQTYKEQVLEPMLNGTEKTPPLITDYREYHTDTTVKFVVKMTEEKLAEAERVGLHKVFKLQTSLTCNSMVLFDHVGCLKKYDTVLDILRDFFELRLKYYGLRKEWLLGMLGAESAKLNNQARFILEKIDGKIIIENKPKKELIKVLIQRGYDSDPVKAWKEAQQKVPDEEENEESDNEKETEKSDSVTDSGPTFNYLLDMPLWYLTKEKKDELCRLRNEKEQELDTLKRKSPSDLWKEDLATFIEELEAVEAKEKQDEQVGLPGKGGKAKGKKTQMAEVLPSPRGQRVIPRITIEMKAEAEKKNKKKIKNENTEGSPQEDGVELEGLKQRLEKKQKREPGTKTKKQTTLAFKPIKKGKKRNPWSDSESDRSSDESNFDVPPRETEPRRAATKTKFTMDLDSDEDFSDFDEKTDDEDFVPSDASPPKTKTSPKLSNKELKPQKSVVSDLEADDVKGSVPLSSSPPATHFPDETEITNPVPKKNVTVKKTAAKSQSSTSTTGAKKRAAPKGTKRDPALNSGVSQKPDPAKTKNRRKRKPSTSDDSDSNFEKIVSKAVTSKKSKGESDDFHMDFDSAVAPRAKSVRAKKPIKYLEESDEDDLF
In short: (§2)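 Human topo II (0.3 U) with 0.2 μg pBR322 in 50 mM Tris–HCl pH 8.0, 120 mM KCl, 10 mM MgCl2, 0.5 mM ATP, 0.5 mM DTT and BSA. Compound at 20 or 100 μM, 37 °C for 30 min. Stopped with 0.77% SDS/77 mM EDTA, run on 1% agarose at 1.5 V/cm for 10 h in TBE, stained with ethidium bromide.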

[4] = molecular target: DNA topoisomerase 2-alpha (Homo sapiens) (UniProt P11388); experiment: Inhibition of human topoisomerase 2 alpha-mediated relaxation of supercoiled pBR322 DNA at 20 uM after 30 mins by agarose gel electrophoresis; in short: as §2
[5] = system: MDA-MB-231; experiment: Cytotoxicity against human MDA-MB-231 cells after 3 days; type: functional, cell-based; details: MDA-MB-231, 72 h
In short: (§3)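 Cells seeded at 2–4 × 10⁴ per well and held overnight at 37 °C, 5% CO₂ in medium with 10% FBS. On day 1 the medium was replaced with medium holding graded compound concentrations. Absorbance read at 450 nm. IC50 from a four-parameter logistic fit of the 450 nm readings.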

[6] = system: MCF7; experiment: Cytotoxicity against human MCF7 cells after 3 days; type: functional, cell-based; details: MCF7, 72 h; in short: as §3
[7] = system: HeLa; experiment: Cytotoxicity against human HeLa cells after 3 days; type: functional, cell-based; details: 72 h; in short: as §3
[8] = system: DU-145; experiment: Cytotoxicity against human DU145 cells after 3 days; type: functional, cell-based; details: DU-145, 72 h; in short: as §3
[9] = system: HCT-116; experiment: Cytotoxicity against human HCT116 cells after 3 days; type: functional, cell-based; details: HCT-116, 72 h; in short: as §3

SMILES	inhibition [1]	inhibition [2]	inhibition [3]	inhibition [4]	IC50 [5]	IC50 [6]	IC50 [7]	IC50 [8]	IC50 [9]
c1cc(-c2cc(-c3ccsc3)nc(-c3ccsc3)c2)co1	0%	0%	12%	4%	–	–	–	–	–
Cc1ccc(-c2cc(-c3cccs3)nc(-c3sccc3C)c2)o1	0%	0%	25%	15%	–	–	–	–	–
Clc1ccc(-c2cc(-c3ccsc3)nc(-c3cccs3)c2)o1	50%	12%	55%	7%	26.8 µM	> 100 µM	43.7 µM	> 100 µM	> 100 µM
Cc1ccsc1-c1cc(-c2ccoc2)cc(-c2ccsc2)n1	13%	0%	0%	0%	–	–	–	–	–
COc1cc([C@@H]2c3cc4c(cc3[C@@H](O[C@@H]3O[C@@H]5CO[C@@H](C)O[C@H]5[C@H](O)[C@H]3O)[C@H]3COC(=O)[C@H]23)OCO4)cc(OC)c1O [ETOPOSIDE]	–	–	73%	36%	16.9 µM	18 µM	8.43 µM	21.1 µM	17.9 µM
Cc1ccsc1-c1cc(-c2ccco2)cc(-c2cccs2)n1	51%	12%	28%	9%	59.6 µM	> 100 µM	17.9 µM	> 100 µM	56.4 µM
Cc1ccc(-c2cc(-c3ccsc3)nc(-c3sccc3C)c2)o1	0%	0%	0%	0%	–	–	–	–	–
Cc1ccc(-c2cc(-c3ccsc3)nc(-c3cccs3)c2)o1	0%	0%	2%	0%	–	–	–	–	–
Cc1ccc(-c2cc(-c3cccs3)nc(-c3cc(C)sc3C)c2)o1	5%	0%	0%	0%	–	–	–	–	–
COc1cccc2c1C(=O)c1c(O)c3c(c(O)c1C2=O)C[C@@](O)(C(=O)CO)C[C@@H]3O[C@H]1C[C@H](N)[C@H](O)[C@H](C)O1 [DOXORUBICIN HYDROCHLORIDE]	–	–	–	–	1.16 µM	–	1.6 µM	1.3 µM	–
Cc1ccc(-c2cc(-c3ccsc3)nc(-c3cc(C)sc3C)c2)o1	0%	0%	7%	0%	–	–	–	–	–
c1coc(-c2cc(-c3ccsc3)nc(-c3ccsc3)c2)c1	0%	0%	32%	0%	–	–	–	–	–
Cc1ccc(-c2cc(-c3ccsc3)nc(-c3ccsc3)c2)o1	0%	0%	5%	0%	–	–	–	–	–
Cc1ccsc1-c1cc(-c2ccoc2)cc(-c2cccs2)n1	9%	3%	3%	7%	–	–	–	–	–
c1csc(-c2cc(-c3ccoc3)cc(-c3ccsc3)n2)c1	0%	0%	18%	1%	–	–	–	–	–
CC[C@@]1(O)C(=O)OCc2c1cc1n(c2=O)Cc2cc3ccccc3nc2-1 [CAMPTOTHECIN]	54%	41%	–	–	1.1 µM	7.42 µM	1.85 µM	1.46 µM	2.77 µM
c1coc(-c2cc(-c3ccsc3)nc(-c3cccs3)c2)c1	12%	5%	34%	0%	–	–	–	–	–
Clc1ccc(-c2cc(-c3ccsc3)nc(-c3ccsc3)c2)o1	14%	0%	8%	0%	–	–	–	–	–
Clc1ccc(-c2cc(-c3cccs3)nc(-c3cccs3)c2)o1	42%	12%	35%	0%	54.8 µM	> 100 µM	55.2 µM	88.1 µM	95.5 µM
c1csc(-c2cc(-c3ccoc3)cc(-c3cccs3)n2)c1	0%	0%	70%	15%	23.6 µM	> 100 µM	8.62 µM	> 100 µM	50.6 µM
Cc1ccsc1-c1cc(-c2ccoc2)cc(-c2sccc2C)n1	30%	15%	0%	0%	–	–	–	–	–
Cc1ccsc1-c1cc(-c2ccco2)cc(-c2ccsc2)n1	52%	9%	58%	11%	41.8 µM	> 100 µM	19.2 µM	> 100 µM	51.1 µM
Cc1ccsc1-c1cc(-c2ccco2)cc(-c2sccc2C)n1	92%	88%	23%	14%	38.3 µM	> 100 µM	35.8 µM	98.2 µM	> 100 µM
Cc1ccc(-c2cc(-c3cccs3)nc(-c3cccs3)c2)o1	3%	0%	8%	0%	–	–	–	–	–
